Data: ChEMBL document CHEMBL1649171, “Metabolism of an alkyl polyamine analog by a polyamine oxidase from the microsporidian Encephalitozoon cuniculi” (Antimicrob Agents Chemother, 2009)
Values joined by “and” are separate entries in the source; they are usually repeats but may differ in a detail not shown here. Identical values can stand only once.

Tests used:
Encephalitozoon cuniculi [1] = test: Activity of Encephalitozoon cuniculi polyamine oxidase assessed as hydrogen peroxide release per mg protein by spectrophotometry relative to 1 mM N'-acetylspermine
How it was run: (§1)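 Crude enzyme came from mature E. cuniculi spores collected from culture overlay. Spores were washed in PBS pH 6.8, given 1% SDS for 5 min, glass-bead disrupted to >80% breakage, and clarified at 2,200 × g. The 1 ml assay at 37°C held 0.1 M glycine pH 7.0, 10 U horseradish peroxidase, 5 mM ABTS and 22–220 μg protein. Substrate started the reaction. A420 was followed 15 or 30 min; initial linear rate minus no-substrate control.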

Encephalitozoon cuniculi [2] = test: Activity of Encephalitozoon cuniculi polyamine oxidase assessed as hydrogen peroxide release per mg protein by spectrophotometry relative to 0.1 mM N'-acetylspermine; how it was run: as §1
Encephalitozoon cuniculi [3] = test: Activity of Encephalitozoon cuniculi polyamine oxidase assessed as hydrogen peroxide release by spectrophotometry; how it was run: as §1
[4] = Inhibition of Encephalitozoon cuniculi polyamine oxidase assessed as hydrogen peroxide release using N'-acetylspermine substrate by spectrophotometry
How it was run: (§2)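 Crude spore extract (SDS-washed spores, glass-bead disrupted, clarified at 2,200 × g) in 0.1 M glycine, pH 7.0, with horseradish peroxidase and ABTS. Runs used N1-acetylspermine at 100–2,000 μM, alone or with the analog fixed at 5, 50 or 100 μM; the analog alone was run at 1–25 μM. Reactions were started with 67 μg extract, and A420 was read for 15 min. Kinetic constants came from Hanes-Woolf plots ([S]/V vs [S]).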

Encephalitozoon cuniculi [5] = test: Activity of Encephalitozoon cuniculi polyamine oxidase assessed as hydrogen peroxide release by spectrophotometry in presence of 1,15-bis{N-[O-phenyl)benzylamino}-4,12-diazapentadecane; how it was run: as §2
Encephalitozoon cuniculi [6] = test: Activity of Encephalitozoon cuniculi polyamine oxidase assessed as hydrogen peroxide release per mg protein by spectrophotometry
How it was run: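 Enzyme was a clarified glass-bead homogenate of SDS-washed mature spores (>80% breakage). Reactions at 37°C held 0.1 M glycine, pH 7.0, 10 U HRP, 5 mM ABTS and 22–220 μg protein, and were started with substrate (1 mM N1-acetylspermine or another, e.g. 0.1 mM). Peroxide was followed as ABTS oxidation at 420 nm (ε 3.6 × 10⁴ M⁻¹ cm⁻¹) for 15 or 30 min. Values are the initial linear rate minus a no-substrate control.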

| Compound | fold change (FC) (Encephalitozoon cuniculi [1]) | fold change (FC) (Encephalitozoon cuniculi [2]) | Km (Encephalitozoon cuniculi [3]) | Vmax (Encephalitozoon cuniculi [3]) | Ki [4] | Km (Encephalitozoon cuniculi [5]) | Vmax (Encephalitozoon cuniculi [5]) | Activity (Encephalitozoon cuniculi [6]) |
| --- | --- | --- | --- | --- | --- | --- | --- | --- |
| c1ccc(-c2ccccc2CNCCCNCCCCCCCNCCCNCc2ccccc2-c2ccccc2)cc1 | 0.31 | 0.8 | 2 µM | 7.6 µM/min | 40 µM | – | – | – |
| CC(=O)NCCCNCCCCNCCCN | – | – | 30 µM | 10 µM/min | – | 15 µM | 17.5 µM/min | – |
| c1ccc(CNCCCNCCCCCCCNCCCNCc2ccccc2)cc1 | 0.89 | 0.98 | – | – | – | – | – | 1370 nmol/min and 690 nmol/min |
